Data from PMC3155308 (The EMBO Journal, 2011).
Changes are numbered by the printed parent chain. Names may count otherwise. “Also recorded” adds a separate entry of the source. Each block holds one molecule with its values, some of them ahead of it. Where no end group is shown, it is not given here.

Tests used:
[1] = test system: myosin-X MyTH4–FERM cassette; assay: Pull-down with GST-fused C-terminal tail peptides of α- and β-tubulins; type: binding, human; details: for binding of tubulin C-terminal acidic tail peptides: 20 mM Tris–HCl (pH 8.0), 50 mM NaCl, 1 mM DTT, 4°C, 30 min
Outline: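 Purified MyTH4–FERM cassette was mixed with GST-fused α1A-tubulin (399–451) or β2B-tubulin (390–445) tail peptide in 20 mM Tris–HCl pH 8.0, 50 mM NaCl, 1 mM DTT at 4°C for 30 min. Glutathione-Sepharose was then added for 10 min at 4°C, with five washes. Elution used 20 mM glutathione in 50 mM Tris–HCl pH 8.0 with 150 mM NaCl, then SDS–PAGE.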

DCC [2] = assay: Co-immunoprecipitation of DCC with myc-tagged myosin-X MyTH4–FERM; type: cell-based; details: HEK293T cells, anti-myc antibody, immunoblot
[3] = test system: C-terminal acidic tail peptide of β2B-tubulin; assay: Pull-down of wild-type and mutated MyTH4–FERM cassettes with GST-tubulin tail; type: binding; details: SDS–PAGE
Outline: (§1)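 Human myosin-X MyTH4–FERM cassette (wild type or site-directed mutants) was expressed in E. coli BL21Star(DE3) at 20°C with 0.1 mM IPTG. It was Ni-NTA purified, then His-tag cleaved with HRV3C, then run over cation exchange and gel filtration. GST bait was human DCC 1390–1447 or β2B-tubulin 390–445. Cassette and bait were mixed with glutathione-Sepharose at 4°C, washed, and eluates resolved by SDS–PAGE.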

[4] = Analytical ultracentrifugation; type: physicochemical; details: AUC, mono-modal peak
Outline: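 Sedimentation velocity at 20°C and 25 000 r.p.m. Purified protein was in 20 mM Tris (pH 8.5), 150 mM NaCl and 5 mM DTT, at 1 mg/ml (14 μM). Sedimentation data were fitted to obtain the species distribution.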

[5] = test system: myosin-X MyTH4–FERM cassette; assay: Gel filtration and AUC of cassette–DCC P3 complex; type: binding, human; details: through the MyTH4–FERM cassette
DCC [6] = details: yeast two-hybrid; ref Zhu et al, 2007; cited from earlier work
microtubules = details: ref Weber et al, 2004; cited from earlier work
DCC P3 peptide = assay: Pull-down of wild-type and mutated MyTH4–FERM cassettes with GST-DCC P3 peptide; type: binding, human; details: SDS–PAGE
Outline: as §1

[7] = target: T1, myosin-X MyTH4–FERM cassette K1647D/K1650D (human, UniProt Q9HD67 1486-2058, Δ20 deletion (residues 1872–1891) | K1647D | K1650D); assay: pull-down
T1 sequence (looked up): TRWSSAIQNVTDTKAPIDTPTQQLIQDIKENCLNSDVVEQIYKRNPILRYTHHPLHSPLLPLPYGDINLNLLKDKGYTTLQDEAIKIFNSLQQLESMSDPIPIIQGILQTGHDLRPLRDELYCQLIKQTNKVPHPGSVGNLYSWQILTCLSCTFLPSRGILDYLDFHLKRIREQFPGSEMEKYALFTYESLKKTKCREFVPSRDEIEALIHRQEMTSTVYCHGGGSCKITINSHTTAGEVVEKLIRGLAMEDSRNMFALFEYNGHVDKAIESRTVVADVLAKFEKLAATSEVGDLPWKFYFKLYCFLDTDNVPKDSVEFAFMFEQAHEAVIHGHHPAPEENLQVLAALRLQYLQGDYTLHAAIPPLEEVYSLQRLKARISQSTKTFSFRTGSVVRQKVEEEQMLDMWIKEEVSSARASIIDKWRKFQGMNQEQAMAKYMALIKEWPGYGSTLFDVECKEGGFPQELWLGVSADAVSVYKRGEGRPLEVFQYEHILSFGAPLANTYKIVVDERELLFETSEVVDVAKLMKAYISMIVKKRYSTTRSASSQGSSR

[8] = target: T2, myosin-X MyTH4–FERM cassette F2002K (human, UniProt Q9HD67 1486-2058, Δ20 deletion (residues 1872–1891) | F2002K); assay: pull-down
T2 sequence (looked up): T1 sequence (looked up) with D162K, D165K, F497K

binding of tubulin C-terminal acidic tail peptides [1]: binds
Molecule: α-tubulin C-terminal acidic tail peptide: GST-fused C-terminal tail peptide of α1A-tubulin (399–451)

binding of tubulin C-terminal acidic tail peptides [1]: binds
Molecule: β-tubulin C-terminal acidic tail peptide: GST-fused C-terminal acidic tail peptide of β2B-tubulin (390–445) ({GST}-RRKAFLHWYTGEGMDEMEFTEAESNMNDLVSEYQQYQDATADEQGEFEEEEGEDEA; not fully specified)

B1: myc–MyTH4–FERM(ΔC): residues 1486–1954, lacks subdomain C of the FERM domain (protein)
chain: TRWSSAIQNVTDTKAPIDTPTQQLIQDIKENCLNSDVVEQIYKRNPILRYTHHPLHSPLLPLPYGDINLNLLKDKGYTTLQDEAIKIFNSLQQLESMSDPIPIIQGILQTGHDLRPLRDELYCQLIKQTNKVPHPGSVGNLYSWQILTCLSCTFLPSRGILKYLKFHLKRIREQFPGSEMEKYALFTYESLKKTKCREFVPSRDEIEALIHRQEMTSTVYCHGGGSCKITINSHTTAGEVVEKLIRGLAMEDSRNMFALFEYNGHVDKAIESRTVVADVLAKFEKLAATSEVGDLPWKFYFKLYCFLDTDNVPKDSVEFAFMFEQAHEAVIHGHHPAPEENLQVLAALRLQYLQGDYTLHAAIPPLEEVYSLQRLKARISQSTKTFTPCERLEKRRTSFLEGTLRRSFRTGSVVRQKVEEEQMLDMWIKEEVSSARASIIDKWRKFQGMNQEQAMAKYMALIKEWPGYG
modifications: left off: myc, end not stated, kept
co-immunoprecipitation of DCC (DCC [2]): no interaction

binding to α- and β-tubulin acidic tails ([1]; SDS–PAGE): binds both α- and β-tubulin acidic tails
binding to β2B-tubulin C-terminal tail peptide [3]: shows binding
B2: MyTH4–FERM cassette (protein)
chain: T1 sequence (looked up) with D162K, D165K
modifications: left off: His6, N-terminal, cleaved
association state in solution [4]: monomer
cargo-mediated dimerization of myosin-X [5]: no cargo-mediated dimerization was observed
DCC binding in two-hybrid assay (DCC [6]): sufficient for DCC and neogenin binding; also recorded: full DCC-binding affinity
microtubule association (microtubules): sufficient to confer microtubule association

binding to β2B-tubulin C-terminal tail peptide [3]: abolished binding
binding to DCC P3 peptide (DCC P3 peptide): only weakly affected binding
binding to DCC P3 peptide (DCC P3 peptide; listed as K1647D/K1650D): only a slight reduction in DCC binding
B3: Myo-X (K1647D/K1650D) (protein)
chain: T1 sequence (looked up)
modifications: left off: His6, N-terminal, cleaved

binding to β2B-tubulin C-terminal tail peptide [3]: no effect on tubulin tail binding
binding to β2B-tubulin C-terminal tail peptide ([3]; listed as F2002K): no effect on binding to the tubulin tail
binding to DCC P3 peptide (DCC P3 peptide): abolished the binding
binding to DCC P3 peptide (DCC P3 peptide; listed as F2002K): abolished DCC binding
B4: Myo-X (F2002K) (protein)
chain: T1 sequence (looked up) with D162K, D165K, F497K
modifications: left off: His6, N-terminal, cleaved

B5: myc-tagged myosin-X MyTH4–FERM cassette: myc-tagged full-length MyTH4–FERM cassette (residues 1486–2058) (protein)
chain: TRWSSAIQNVTDTKAPIDTPTQQLIQDIKENCLNSDVVEQIYKRNPILRYTHHPLHSPLLPLPYGDINLNLLKDKGYTTLQDEAIKIFNSLQQLESMSDPIPIIQGILQTGHDLRPLRDELYCQLIKQTNKVPHPGSVGNLYSWQILTCLSCTFLPSRGILKYLKFHLKRIREQFPGSEMEKYALFTYESLKKTKCREFVPSRDEIEALIHRQEMTSTVYCHGGGSCKITINSHTTAGEVVEKLIRGLAMEDSRNMFALFEYNGHVDKAIESRTVVADVLAKFEKLAATSEVGDLPWKFYFKLYCFLDTDNVPKDSVEFAFMFEQAHEAVIHGHHPAPEENLQVLAALRLQYLQGDYTLHAAIPPLEEVYSLQRLKARISQSTKTFTPCERLEKRRTSFLEGTLRRSFRTGSVVRQKVEEEQMLDMWIKEEVSSARASIIDKWRKFQGMNQEQAMAKYMALIKEWPGYGSTLFDVECKEGGFPQELWLGVSADAVSVYKRGEGRPLEVFQYEHILSFGAPLANTYKIVVDERELLFETSEVVDVAKLMKAYISMIVKKRYSTTRSASSQGSSR
modifications: left off: myc, end not stated, kept
co-immunoprecipitation of DCC (DCC [2]): co-immunoprecipitation of DCC

binding result [7]: binds
B6: GST-fused DCC P3 peptide (residues 1390–1447) (peptide, UniProt P43146 1390-1447, looked up)
chain: ARSPLLPVSVPTAPEVSEESHKPTEDSANVYEQDDLSEQMASLEGLMKQLNAITGSAF

binding result [8]: binds
B7: GST-fused β2B-tubulin C-terminal acidic tail peptide (390–445) (peptide, UniProt Q9BVA1 390-445, looked up)
chain: RRKAFLHWYTGEGMDEMEFTEAESNMNDLVSEYQQYQDATADEQGEFEEEEGEDEA
modifications: also: GST-fused (side not given here)
